In ChEMBL document CHEMBL4610127, “Novel Autotaxin Inhibitor for the Treatment of Idiopathic Pulmonary Fibrosis: A Clinical Candidate Discovered Using DNA-Encoded Chemistry” (J Med Chem, 2020):
Calls of active or inactive are those of the source. No cut-off for these calls is given here.

Experiments:
[1] = Volume of distribution at steady state in rat at 1 mg/kg, iv; format: ADME, organism-based; settings: in vivo, read-out: Vdss
Mus musculus [2] = test: Anti-fibrotic activity in C57BL/6 mouse model of bleomycin-induced lung fibrosis assessed as reduction in lung fibrosis levels at 30 to 300 mg/kg, po BID for 21 days dosed 7 days after bleomycin treatment by trichrome staining based assay; format: functional, organism-based
Summary of the method: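 Therapeutic mode: oral BID dosing (30, 100, 300 mg/kg) began seven days after bleomycin. Mice killed 21 days after bleomycin; fibrosis quantitated by trichrome staining of lung tissue in a separate group from the hydroxyproline group. GLPG1690 at 30 and 100 mg/kg BID as control.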

[3] = Cmax in mouse at 10 mg/kg, po; format: ADME, organism-based; parameters: dose 10 mg/kg, route oral; settings: in vivo
[4] = biological target: Lysophosphatidic acid receptor 1 (Homo sapiens, UniProt Q92633); test: Inhibition of LPAR1 (unknown origin)
[5] = biological target: T1, Voltage-gated inwardly rectifying potassium channel KCNH2 (Homo sapiens, UniProt Q12809); test: Inhibition of human ERG by GLP based assay
Mus musculus [6] = test: Anti-fibrotic activity in C57BL/6 mouse model of bleomycin-induced lung fibrosis assessed as reduction in hydroxyproline levels at 30 mg/kg, po BID for 21 days dosed 7 days after bleomycin treatment; format: functional, organism-based
Summary of the method: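 Mice given oral BID doses (30, 100 or 300 mg/kg) starting seven days after bleomycin. Killed 21 days after bleomycin; lung fibrosis scored by hydroxyproline in one group. GLPG1690 at 30 and 100 mg/kg BID as control. Medians and p-values against bleomycin + vehicle.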

[7] = Cmax in rat at 5 mg/kg, po; format: ADME, organism-based; parameters: dose 5 mg/kg, route oral; settings: in vivo
[8] = Clearance in rat at 1 mg/kg, iv; format: ADME, organism-based; settings: in vivo
[9] = biological target: T2, Ectonucleotide pyrophosphatase/phosphodiesterase family member 1 (Homo sapiens, UniProt P22413); test: Inhibition of ENPP1 (unknown origin)
T2 sequence (P22413 whole entry): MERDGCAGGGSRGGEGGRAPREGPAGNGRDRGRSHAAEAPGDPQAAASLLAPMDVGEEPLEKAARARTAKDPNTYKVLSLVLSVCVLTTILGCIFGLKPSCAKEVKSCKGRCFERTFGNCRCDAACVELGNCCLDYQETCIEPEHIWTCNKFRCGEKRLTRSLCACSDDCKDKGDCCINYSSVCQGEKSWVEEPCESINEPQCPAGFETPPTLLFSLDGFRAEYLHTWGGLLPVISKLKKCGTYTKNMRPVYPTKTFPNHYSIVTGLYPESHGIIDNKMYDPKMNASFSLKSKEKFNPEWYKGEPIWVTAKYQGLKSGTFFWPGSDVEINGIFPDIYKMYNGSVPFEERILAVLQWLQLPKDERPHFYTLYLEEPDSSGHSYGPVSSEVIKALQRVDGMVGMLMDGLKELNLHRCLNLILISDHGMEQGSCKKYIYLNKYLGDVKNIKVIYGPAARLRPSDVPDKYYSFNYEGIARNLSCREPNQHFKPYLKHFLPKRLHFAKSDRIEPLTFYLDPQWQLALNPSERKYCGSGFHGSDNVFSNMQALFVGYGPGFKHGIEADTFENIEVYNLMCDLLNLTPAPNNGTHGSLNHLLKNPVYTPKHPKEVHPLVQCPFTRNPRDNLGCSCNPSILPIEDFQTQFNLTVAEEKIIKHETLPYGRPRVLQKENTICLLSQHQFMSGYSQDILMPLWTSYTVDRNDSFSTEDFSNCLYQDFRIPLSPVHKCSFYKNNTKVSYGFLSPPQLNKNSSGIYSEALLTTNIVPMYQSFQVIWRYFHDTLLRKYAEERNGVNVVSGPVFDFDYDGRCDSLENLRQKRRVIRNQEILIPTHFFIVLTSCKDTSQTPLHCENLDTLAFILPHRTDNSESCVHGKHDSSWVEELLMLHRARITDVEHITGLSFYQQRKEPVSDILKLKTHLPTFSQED

[10] = AUClast in mouse at 10 mg/kg, po; format: ADME, organism-based; parameters: dose 10 mg/kg, time 0 - last, route oral; settings: in vivo
[11] = Oral bioavailability in dog at 1 mg/kg; format: ADME, organism-based, Canis lupus familiaris; settings: in vivo
[12] = Half life in dog at 1 mg/kg, iv; format: ADME, organism-based, Canis lupus familiaris; settings: in vivo
[13] = Half life in rat at 5 mg/kg, po; format: ADME, organism-based; settings: in vivo
[14] = AUClast in rat at 5 mg/kg, po; format: ADME, organism-based; parameters: dose 5 mg/kg, route oral, time 0 - last; settings: in vivo
Mus musculus [15] = test: Anti-fibrotic activity in C57BL/6 mouse model of bleomycin-induced lung fibrosis assessed as reduction in hydroxyproline levels at 100 to 300 mg/kg, po BID dosed until day 21 starting one day prior to bleomycin treatment; format: functional, organism-based
Summary of the method: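 Mice given oral BID doses (30, 100 or 300 mg/kg) starting one day before bleomycin. Killed 21 days after bleomycin; lung fibrosis scored by hydroxyproline in one group. GLPG1690 at 30 and 100 mg/kg BID as control. Hydroxyproline plotted per mouse; medians and p-values against bleomycin + vehicle.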

Cytochrome P450 2D6 = Cytochrome P450 2D6 (Homo sapiens, UniProt P10635); test: Inhibition of CYP2D6 (unknown origin); format: ADME
[16] = Clearance in dog at 1 mg/kg, iv; format: ADME, organism-based, Canis lupus familiaris; settings: in vivo
[17] = Cmax in dog at 1 mg/kg, po; format: ADME, organism-based, Canis lupus familiaris; parameters: dose 1 mg/kg, route oral; settings: in vivo
[18] = Protein binding in rat plasma; format: ADME, cell-free; settings: read-out: PPB (converted)
[19] = Oral bioavailability in mouse at 10 mg/kg; format: ADME, organism-based; settings: in vivo
[20] = biological target: T1, Voltage-gated inwardly rectifying potassium channel KCNH2; test: Inhibition of human ERG by manual patch clamp assay

T1 sequence (Q12809 whole entry): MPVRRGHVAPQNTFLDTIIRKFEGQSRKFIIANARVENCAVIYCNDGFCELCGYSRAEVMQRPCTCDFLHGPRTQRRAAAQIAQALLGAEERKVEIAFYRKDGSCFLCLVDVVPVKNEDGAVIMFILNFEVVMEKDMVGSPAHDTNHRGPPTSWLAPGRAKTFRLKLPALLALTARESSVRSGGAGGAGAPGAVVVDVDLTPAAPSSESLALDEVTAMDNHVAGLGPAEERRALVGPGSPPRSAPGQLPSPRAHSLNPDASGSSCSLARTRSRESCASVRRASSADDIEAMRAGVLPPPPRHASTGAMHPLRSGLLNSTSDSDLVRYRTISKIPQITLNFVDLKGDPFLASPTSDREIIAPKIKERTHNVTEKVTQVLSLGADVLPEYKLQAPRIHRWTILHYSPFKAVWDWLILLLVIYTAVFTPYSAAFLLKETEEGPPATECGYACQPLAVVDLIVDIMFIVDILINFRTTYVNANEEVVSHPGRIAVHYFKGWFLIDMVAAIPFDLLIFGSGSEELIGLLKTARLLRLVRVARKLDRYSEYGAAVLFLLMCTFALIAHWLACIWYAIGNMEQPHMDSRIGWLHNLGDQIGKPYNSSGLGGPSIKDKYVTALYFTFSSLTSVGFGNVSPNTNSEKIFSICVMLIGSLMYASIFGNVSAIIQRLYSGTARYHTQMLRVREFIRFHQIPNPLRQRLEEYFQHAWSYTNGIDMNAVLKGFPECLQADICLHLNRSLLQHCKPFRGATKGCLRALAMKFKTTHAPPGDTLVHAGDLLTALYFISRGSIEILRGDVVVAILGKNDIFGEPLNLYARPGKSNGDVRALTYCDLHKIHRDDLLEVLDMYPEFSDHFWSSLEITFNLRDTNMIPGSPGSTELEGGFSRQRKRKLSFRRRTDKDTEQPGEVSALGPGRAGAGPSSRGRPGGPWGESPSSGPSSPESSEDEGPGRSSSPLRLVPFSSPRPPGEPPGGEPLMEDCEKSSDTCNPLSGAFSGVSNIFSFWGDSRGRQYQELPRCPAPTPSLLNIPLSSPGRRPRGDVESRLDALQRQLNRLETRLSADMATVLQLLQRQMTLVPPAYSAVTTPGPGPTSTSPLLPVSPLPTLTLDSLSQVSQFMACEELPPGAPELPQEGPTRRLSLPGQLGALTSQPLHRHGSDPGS
Lysophosphatidic acid receptor 1, sequence (Q92633 whole entry): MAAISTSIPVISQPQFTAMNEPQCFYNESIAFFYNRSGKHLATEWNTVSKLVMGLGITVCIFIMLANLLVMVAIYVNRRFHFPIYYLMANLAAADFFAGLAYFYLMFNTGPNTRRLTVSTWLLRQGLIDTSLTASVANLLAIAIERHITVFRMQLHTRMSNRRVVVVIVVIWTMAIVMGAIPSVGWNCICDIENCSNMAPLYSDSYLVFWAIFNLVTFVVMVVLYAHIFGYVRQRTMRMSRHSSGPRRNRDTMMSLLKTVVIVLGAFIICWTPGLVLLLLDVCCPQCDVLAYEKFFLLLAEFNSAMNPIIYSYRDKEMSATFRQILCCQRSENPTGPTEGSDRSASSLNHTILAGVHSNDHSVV
Cytochrome P450 2D6, sequence (P10635 whole entry): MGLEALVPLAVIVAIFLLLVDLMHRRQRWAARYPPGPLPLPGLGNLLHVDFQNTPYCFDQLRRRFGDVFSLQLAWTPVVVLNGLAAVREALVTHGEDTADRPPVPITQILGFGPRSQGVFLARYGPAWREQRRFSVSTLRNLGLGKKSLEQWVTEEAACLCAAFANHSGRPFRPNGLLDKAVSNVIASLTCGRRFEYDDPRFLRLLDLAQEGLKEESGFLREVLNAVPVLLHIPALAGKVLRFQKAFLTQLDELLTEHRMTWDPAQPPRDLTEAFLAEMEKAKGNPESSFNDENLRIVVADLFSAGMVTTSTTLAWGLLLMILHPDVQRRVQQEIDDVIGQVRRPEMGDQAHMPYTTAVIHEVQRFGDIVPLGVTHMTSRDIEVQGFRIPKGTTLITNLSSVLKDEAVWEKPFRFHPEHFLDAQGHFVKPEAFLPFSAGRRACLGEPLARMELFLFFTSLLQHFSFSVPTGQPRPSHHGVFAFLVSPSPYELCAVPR

CC(C)[C@@H](NC(=O)c1cc(C(F)(F)F)ccc1F)C(=O)N1CCC2(CC1)C(=O)N(C)C(=O)N2c1ccc2[nH]ncc2c1
Vd [1]: 1.98 L/kg
Activity (Mus musculus [2]): Dose-dependent effect
Cmax [3]: 744 ng/mL
IC50 [4]: > 10 µM
IC50 [5]: > 50 µM
Activity (Mus musculus [6]): inactive
Cmax [7]: 160 ng/mL
clearance [8]: 36 mL/min/kg
IC50 [9]: > 10 µM
AUC(0-t) [10]: 2590 ng·h/mL
bioavailability [11]: 100%
half-life [12]: 4.1 h
half-life [13]: 1.8 h
AUC(0-t) [14]: 518 ng·h/mL
Activity (Mus musculus [15]): Active
IC50 (Cytochrome P450 2D6): > 50 µM
clearance [16]: 7.96 mL/min/kg
Cmax [17]: 374 ng/mL
fraction unbound [18]: 0.273
bioavailability [19]: 81%
IC50 [20]: > 50 µM
